Sampled rows, rich in hits. Any-hit rate of the full collection: about 3.5%.
MrgX1 allo act: positive allosteric modulators of MrgX1, primary screen, HEK293 cells, Fluo-4 calcium flux. Mas-related G-protein coupled receptor member X1 (Homo sapiens), Q96LB2. FDSS; active compounds read high. B-score at 10 µM. hit rate 0.63% among 310,000. AID 588675, 2011;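 active = plate-corrected calcium response at least 3 library SD above typical, normal starting fluorescence, not activating the receptor alone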;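 note: compound read alongside a low EC10 to EC30 dose of BAM8-22 agonist; peak minus trough fluorescence over baseline measured at the second addition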
Target sequence (Q96LB2 whole entry, looked up): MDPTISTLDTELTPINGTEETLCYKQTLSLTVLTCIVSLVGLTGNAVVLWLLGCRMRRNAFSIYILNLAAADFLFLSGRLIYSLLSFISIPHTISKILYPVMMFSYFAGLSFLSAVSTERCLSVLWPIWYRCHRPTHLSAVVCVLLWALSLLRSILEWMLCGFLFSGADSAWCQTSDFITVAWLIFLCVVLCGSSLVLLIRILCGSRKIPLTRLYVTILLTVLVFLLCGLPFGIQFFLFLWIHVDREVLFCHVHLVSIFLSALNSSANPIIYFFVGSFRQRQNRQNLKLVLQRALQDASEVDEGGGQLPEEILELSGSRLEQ
MrgX1 agonist: agonists of human MrgX1 receptor, primary screen, HEK293 cells, Fluo-4 calcium flux; Mas-related G-protein coupled receptor member X1 (Homo sapiens), Q96LB2; Fluo-4 calcium fluorescence, agonist mode; active compounds read high; B-score at 10 µM; hit rate 0.44% among 310,000; AID 588627, 2011;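 active = calcium response B-score plate-corrected fluorescence ratio at least 3 library SD, with starting fluorescence B-score inside 5 SD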
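times = overnight plating, then 30 min 37 °C plus 30 min room-temperature dye loading | assay system = stable human MrgX1 HEK293 cell line | input = fifteen thousand cells per well | signal = kinetic calcium dye fluorescence, Fluo-4 NW | dosing = compound delivered in addition one of three | read-out = B-scored fluorescence response ratio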
MrgX1 antag: antagonists of human MrgX1 receptor, primary screen, HEK293 cells, Fluo-4 calcium flux. Mas-related G-protein coupled receptor member X1 (Homo sapiens), Q96LB2. BAM8-22 antagonism; active compounds read low. B-score at 10 µM. hit rate 1.3% among 310,000. AID 588676, 2011;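 active = calcium-response B-score plate-corrected more than 3 library SD below zero, starting fluorescence within 5 deviations, no agonist response on first addition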;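 note: peak minus trough fluorescence over baseline after final BAM8-22 challenge near maximal dose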
RGS4 inh: RGS4 inhibitors, primary screen, cell-based, HEK293 M3R inducible RGS4, calcium flux; hit rate 0.45% among 310,000; B-score at 10 µM; Regulator of G-protein signaling 4 (Homo sapiens), P49798; Fluo-4 calcium flux; active compounds read high; triggered by carbachol at its EC20; AID 463165, 2010;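 active = B-score, a plate-corrected calcium signal, over three deviations above library mean, with baseline fluorescence within five deviations of library mean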;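 note: RGS4 expression induced by doxycycline in cells with stable M3 receptor; B-score is computed from the integrated fluorescence ratio over baseline after carbachol; higher B-score means a larger calcium signal and so more RGS4 inhibition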
Target sequence (P49798 whole entry, looked up): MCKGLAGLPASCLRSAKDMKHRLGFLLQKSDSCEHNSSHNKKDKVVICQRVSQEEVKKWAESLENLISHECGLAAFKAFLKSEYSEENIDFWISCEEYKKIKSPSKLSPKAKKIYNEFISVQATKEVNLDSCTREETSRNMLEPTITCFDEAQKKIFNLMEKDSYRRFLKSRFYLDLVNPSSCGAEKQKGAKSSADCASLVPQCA
RGS4 act: RGS4 potentiators or activators, primary screen, cell-based, HEK293 M3R inducible RGS4, calcium flux; carbachol calcium flux Fluo4; active compounds read low; B-score at 10 µM; hit rate 0.92% among 310,000;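 active = B-score of the integrated calcium signal more than 4 SD below the library mean, with starting fluorescence not abnormally high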;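 note: negative B-score means reduced calcium response which marks RGS4 activation or potentiation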
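Material: Inducible-RGS4 HEK293 cells carrying M3 receptor; also added: carbachol at ECmax as muscarinic agonist stimulus; incubation: compound preincubation 20 min at room temperature before agonist; signal: Fluo4-AM (2 µM) calcium-flux fluorescence, kinetic read; measure: integrated calcium ratio converted to B score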
The depositor's hits bear a star; i = inactive.

SMILES	MrgX1 allo act	MrgX1 agonist	MrgX1 antag	RGS4 inh	RGS4 act
CCN(CC)CC(=O)NC12CC3CC(CC(C3)C1)C2	i	i	i	i	i
O=C1CC(Sc2ccc(Cl)cc2)C(=O)N1Cc1ccncc1 (centres undefined)	i	i	i	i	i
O=[N+]([O-])c1c(NCc2ccccc2)cc(N2CCc3ccccc3C2)c2nonc12	i	i	-6*	i	i
CCc1cc(=O)oc2cc(C)cc(O)c12	i	i	i	i	i
COCC(=O)Nc1c(C(=O)Nc2cccc(OC)c2)oc2ccccc12	i	i	i	i	i
Cc1ccc(-c2nn(-c3ccccc3)cc2C=C2C(=O)CC(C)(C)CC2=O)cc1	i	i	i	11*	i
CC(C)OC(=O)c1c(NC(=O)Cn2cnc([N+](=O)[O-])n2)sc2c1CCCC2	i	i	i	i	i
O=C(c1ccccc1Br)N1N=C(c2ccccc2)CC1c1ccccc1F (centres undefined)	i	i	i	i	-8*
COc1cc(/C=C2/C(=N)N3N=C(C(C)C)SC3=NC2=O)ccc1OS(=O)(=O)c1ccccc1	i	i	i	i	i
CCc1nnc(NC(=O)CSc2nnc(-c3cc4ccccc4cc3O)n2CC)s1	i	i	i	i	i
O=C(Nc1ccc(C(=O)O)cc1)/C(=C\C=C\c1ccccc1)NC(=O)c1cccc(Br)c1	i	i	i	i	i
COCCN(C(=O)Cc1cccs1)C(C(=O)NCc1ccc(OC)cc1)c1ccc(C(C)C)cc1 (centres undefined)	i	i	i	i	-7*
O=C(OCCCOC(=O)c1ccc([N+](=O)[O-])o1)c1ccc([N+](=O)[O-])o1	i	i	i	i	i
COc1cc(/C=C(\C#N)c2ccccn2)ccc1OCc1ccccc1	i	i	i	i	i
CO/N=C/C(c1ncc(C(F)(F)F)cc1Cl)S(=O)(=O)c1ccccc1 (centres undefined)	i	i	-8.2*	i	i
CCC1CCCCN1CCCNS(=O)(=O)c1ccc2c(c1)oc(=O)n2C (centres undefined)	18*	i	i	i	i
O=C1c2ccccc2C(=O)N1CCCc1nc(-c2cccnc2)no1	i	i	i	i	i
Cc1ccc(-c2nnc(N3CCN(C(=O)COc4cccc(C)c4)CC3)c3ccccc23)cc1	i	i	i	i	-7.3*
Cc1ccc(C(=O)N2CCN=C2SCc2ccc([N+](=O)[O-])cc2)cc1	i	i	-7.1*	i	i
CC(CCCN(C)C)C(Cc1ccccc1)c1ccccc1 (centres undefined)	i	i	i	i	-7.8*
CCCCc1nn2c(N)c(/C=C3\C=Nc4ccccc43)c(=O)nc2s1	i	i	i	i	i
O=C1c2ccccc2C(=O)c2c1ccc(C(=O)N1CCCCC1)c2NCCO	7*	i	i	i	i
CC(C)C(NC(=O)c1c(F)cccc1F)C(=O)NCC(c1ccccc1)N(C)C (centres undefined)	i	i	i	i	i
CCOCCCNC(=O)c1ccc2c(=O)n(CCCOCC)c(=S)[nH]c2c1	13*	i	i	i	i
Cc1ccc(C(=O)NCc2ccco2)cc1[N+](=O)[O-]	i	i	i	i	i
SMILES	MrgX1 allo act	MrgX1 agonist	MrgX1 antag	RGS4 inh	RGS4 act
COc1cccc(-c2nc(C(=O)NCC3CCCO3)cc3c2[nH]c2ccccc23)c1 (centres undefined)	i	i	i	i	-7.2*
CCOC(=O)CC(NS(=O)(=O)c1ccc(NC(C)=O)cc1)c1ccc(OCC)cc1 (centres undefined)	i	i	i	i	i
CC(=O)c1cn(CCC(C)C)c(=O)[nH]c1=O	i	i	i	i	i
c1ccc2oc(-c3[nH]ncc3CN3CCSCC3)cc2c1	i	i	i	i	i
C#CCOCCOCCOCCNc1nc(N2CCN(C(=O)[C@H](Cc3cc4ccccc4[nH]3)n3cc(C(N)CC(C)C)nn3)CC2)nc(N2CCN(C(=O)[C@H](CCC(=O)O)n3cc(C(N)[C@H](C)CC)nn3)CC2)n1 (some centres undefined)	8.9*	i	i	i	i
Cc1nn(C)c(Oc2cccc(C(F)(F)F)c2)c1C=O	i	i	-5.9*	i	i
COc1ccccc1N1CCN(C(CNS(=O)(=O)c2ccccc2)c2ccccc2)CC1 (centres undefined)	i	i	i	i	i
Cc1nc(C)c(-c2ccc(SCc3ccccc3F)nn2)s1	i	i	i	i	i
Cc1ccc(C(=O)N/C(=C\c2ccc(-c3ccc([N+](=O)[O-])cc3)o2)C(=O)NC2CCS(=O)(=O)C2)cc1 (centres undefined)	i	i	-4.9*	i	i
O=S(=O)(Cc1cc(NCc2ccccc2)nc(-c2ccncc2)n1)c1ccccc1	i	i	i	i	i
COC(=O)c1sc(-c2ccc(Cl)cc2)cc1NC(=O)CSCC(=O)O	i	i	i	i	i
CC(C)CC(=O)NC(=S)Nc1nc(-c2cccc3ccccc23)cs1	i	i	i	i	-7.1*
Cc1onc(-c2ccccc2)c1C(=O)NCc1ccc2c(c1)OCO2	i	i	i	i	i
NC(=S)NN=C1C2CC3CC(C2)CC1C3	8.6*	i	i	i	i
O=C(O)CCC(=O)Nc1ccc(C(=O)OC2CCCCC2)cc1	i	i	i	i	i
CC1(C)NC(=O)N(CC(O)COc2ccccc2[N+](=O)[O-])C1=O (centres undefined)	i	i	i	i	i
CCOC(=O)C1(CCOc2ccccc2)CCN(Cc2ccc(OC)c(COC)c2)CC1	i	i	-4.7*	i	i
S=C(Nc1ccccc1)Nc1cc(Cl)ccc1Oc1ccccc1	9.1*	i	i	i	i
COc1ccc(C[C@H](C)NC[C@@H](O)c2ccc(O)c(NC=O)c2)cc1	7.7*	i	i	i	i
